Hits are enriched below; roughly 3.5% of the tested compounds scored in any of these assays.
MrgX1 antag = blocks BAM8-22 activation of human MrgX1 receptor; B-score at 10 µM; MRGX1-HEK293 calcium flux, Fluo-4, BAM8-22 antagonism; hits give low values; AID 588676; 1.3% of 310,000 active;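 active = calcium-response B-score plate-corrected more than 3 library SD below zero, starting fluorescence within 5 deviations, no agonist response on first addition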;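 also: peak minus trough fluorescence over baseline after final BAM8-22 challenge near maximal dose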
Target sequence (Q96LB2 whole entry, looked up): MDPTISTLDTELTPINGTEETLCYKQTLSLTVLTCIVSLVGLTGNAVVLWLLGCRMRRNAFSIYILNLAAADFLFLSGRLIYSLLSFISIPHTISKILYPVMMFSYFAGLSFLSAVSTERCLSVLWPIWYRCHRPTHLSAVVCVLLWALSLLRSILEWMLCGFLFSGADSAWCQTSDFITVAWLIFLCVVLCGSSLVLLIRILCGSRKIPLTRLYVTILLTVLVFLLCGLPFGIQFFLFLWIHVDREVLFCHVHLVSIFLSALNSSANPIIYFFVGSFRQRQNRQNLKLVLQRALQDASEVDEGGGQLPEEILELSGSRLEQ
RGS4 inh = inhibitors of human RGS4; P49798; AID 463165; 0.45% of 310,000 active; B-score at 10 µM; HEK293 M3R/RGS4 inducible, Fluo-4 calcium flux; hits give high values; triggered by carbachol at its EC20;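 active = B-score, a plate-corrected calcium signal, over three deviations above library mean, with baseline fluorescence within five deviations of library mean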;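 also: RGS4 expression induced by doxycycline in cells with stable M3 receptor; B-score is computed from the integrated fluorescence ratio over baseline after carbachol; higher B-score means a larger calcium signal and so more RGS4 inhibition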
Target sequence (P49798 whole entry, looked up): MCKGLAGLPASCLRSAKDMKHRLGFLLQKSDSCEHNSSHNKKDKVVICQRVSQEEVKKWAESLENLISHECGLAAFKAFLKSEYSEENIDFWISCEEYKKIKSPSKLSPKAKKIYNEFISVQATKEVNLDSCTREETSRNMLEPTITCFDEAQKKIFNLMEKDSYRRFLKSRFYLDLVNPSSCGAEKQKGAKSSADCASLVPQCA
RGS4 act = RGS4 potentiation or activation; HEK293 M3R/inducible RGS4, carbachol calcium flux Fluo4; hits give low values; B-score at 10 µM; 0.92% of 310,000 active;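 active = B-score of the integrated calcium signal more than 4 SD below the library mean, with starting fluorescence not abnormally high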;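 also: negative B-score means reduced calcium response which marks RGS4 activation or potentiation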
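System: HEK293 FlpIn-TREx cells, stable M3R, doxycycline-inducible RGS4. Timing: overnight RGS4 induction, 30 min dye load 37 °C, 20 min compound RT. Also added: carbachol, ECmax concentration. Measured by: Fluo4 fluorescence kinetic imaging of calcium. Evaluation: integrated calcium ratio converted to B score.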
MrgX1 ag = activates human MrgX1 receptor signaling; Q96LB2; MrgX1-HEK293 cells, Fluo-4 calcium fluorescence, agonist mode; hits give high values; B-score at 10 µM; 0.44% of 310,000 active; AID 588627;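 active = calcium response B-score plate-corrected fluorescence ratio at least 3 library SD, with starting fluorescence B-score inside 5 SD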
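Assay system: MrgX1-expressing HEK293 cells / Amount: fifteen thousand cells per well / Doses: test compound in the initial addition of three / Timing: cells plated overnight, dye loaded 0.5 h 37 °C, 0.5 h room temperature / Technique: kinetic calcium dye fluorescence, Fluo-4 NW / Control set: positive and negative controls per plate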
MrgX1 allo act = allosterically activates human MrgX1 receptor signaling. MrgX1-HEK293, Fluo-4 calcium flux, FDSS; hits give high values. B-score at 10 µM. 0.63% of 310,000 active. AID 588675. Q96LB2;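 active = plate-corrected calcium response at least 3 library SD above typical, normal starting fluorescence, not activating the receptor alone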;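 also: compound read alongside a low EC10 to EC30 dose of BAM8-22 agonist; peak minus trough fluorescence over baseline measured at the second addition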
RGS4 block valid = RGS4 inhibitor validation | shares compounds with RGS4 inh | HEK293 M3R/RGS4, carbachol calcium Fluo-4 fluorescence; carbachol added at its EC20; 0 = buffer wells, 100 = carbachol control | calcium response, % at 10 µM | 65% of 1,700 active;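 active = duplicate-averaged calcium response above the buffer-only control mean plus 5 SD of those controls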;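 also: integrated fluorescence ratio F max minus min over baseline F0; higher response in RGS4-induced cells means RGS4 inhibition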
RGS4 uninduced = counter-screen for RGS4 inhibitors: effect in non-induced cells | shares compounds with RGS4 inh | HEK293 M3R non-induced, carbachol calcium Fluo-4; submaximal (EC20) carbachol stimulus; buffer wells 0%, carbachol control wells 100% | activity (percent), % at 10 µM | 20% of 1,900 active | AID 493000; call rule not given here;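 also: RGS4 induction absent so cells express M3R without RGS4; higher means more calcium signal and flags a non-specific hit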
M3R basal Ca ctr = second RGS4 inhibitor counter-screen in uninduced cells lacking carbachol; shares compounds with RGS4 inh; HEK293 M3R/RGS4 non-induced, Fluo-4 calcium, no carbachol; normalised: buffer wells 0%, carbachol wells 100%; calcium response (agonist-mode artifact), % at 10 µM; 22% of 1,900 active;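 active = duplicate-averaged calcium rise in uninduced cells above buffer wells' mean plus 5 SD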
Each line names hits and unclear results; the compound was inactive in the other large screens (follow-up assays come after a bar, where shown).

CCCn1c2ccccc2c2nnc(SCCN3CCOCC3)nc21	none
Cc1ccc(NC(=O)CN(C)C(=O)Cn2cc(C(F)(F)F)cc(Cl)c2=O)cc1	RGS4 inh 5.5 | RGS4 block valid inactive | RGS4 uninduced inactive | M3R basal Ca ctr inactive
COCCCC1CCN(C(=O)C2CCC(=O)N(CCc3cccc(F)c3)C2)CC1 (stereo not drawn)	none
O=C(c1nc2nc(-c3ccc(Cl)cc3)cc(C(F)(F)F)n2n1)N1CCOCC1	none
Cc1ccc(C(=O)N/C(=C\c2ccc(Br)cc2)c2nc(=S)[nH][nH]2)cc1	none | RGS4 uninduced inactive | M3R basal Ca ctr 11%
Cc1c(C(=O)O)sc2nc(-c3cccs3)cc(C(F)(F)F)c12	none
CCCC[C@H]1COCCS(=O)(=O)N1Cc1cccc([N+](=O)[O-])c1	none
COc1cccc(/C=C2/C(=O)NN(c3ccc(Br)cc3)C2=O)c1O	none
Oc1ccc(N=Nc2cccc(C(F)(F)F)c2)cc1C=Nc1ccc(N2CCOCC2)cc1	RGS4 inh 9.69 | RGS4 block valid 27.5% | RGS4 uninduced 46.5% | M3R basal Ca ctr inactive
CC(C)(C)C(=O)Nc1cc(S(=O)(=O)N2CCCCC2)ccc1N1CCCCC1	none
c1cncc(CNc2nc(-c3cccnc3)nc3ccccc23)c1	none
Cc1nc(Cl)c(C#N)cc1-c1ccccc1	none
Cn1cc(Br)c(NC(=O)/C=C/C(=O)O)n1	none
Cc1ccc(C(=O)N/C(=C\c2ccco2)C(=O)NCCN2CCOCC2)cc1C	none
COc1cccc(OC)c1OCCCOc1c(OC)cccc1OC	none
Cc1ccccc1C(=O)NC(C(N)=O)P(=O)(OC(C)C)OC(C)C (stereo not drawn)	none
O=C(C1CCC(CNc2c(N3CCCCC3)c(=O)c2=O)CC1)N1CCCC1 (stereo not drawn)	none
Cc1noc(C)c1CSCC(=O)N(CC(C)C)c1c(N)n(Cc2ccccc2)c(=O)[nH]c1=O	none
CC(=O)CCc1oc2ccc(NC(C)=O)cc2c1-c1ccc(C)o1	RGS4 inh 5.31 | RGS4 block valid inactive | RGS4 uninduced inactive | M3R basal Ca ctr inactive
COC(=O)c1cc(=O)n(Cc2ccco2)c(=Nc2ccc(F)c(Cl)c2)s1	none | RGS4 uninduced inactive | M3R basal Ca ctr inactive
COC(=O)c1c(C)nc2ccccc2c1C(=O)O	none
Cc1nn(C)c(C(=O)NNC(=S)NC2CCCCC2)c1Br	RGS4 inh 8.47 | RGS4 block valid 23.0% | RGS4 uninduced 32.0% | M3R basal Ca ctr inactive
CCOc1ccccc1NC(=O)c1cccc(NC(=O)CC(c2ccccc2)c2ccccc2)c1	RGS4 inh 10.6 | RGS4 block valid 29.5% | RGS4 uninduced 36.5% | M3R basal Ca ctr 15.5%
CN(Cc1cccs1)C(=O)CCc1c[nH]c2ccccc12	none
CC(C)N1C(=O)CCN(C=O)c2ccccc21	none
CCOC(=O)Nc1ccc(=O)n(Cc2c(Cl)cccc2Cl)c1	RGS4 inh 7.7 | RGS4 block valid 36% | RGS4 uninduced 28% | M3R basal Ca ctr inactive

Source: PubChem BioAssay
